Data set [1] has as its system Mus musculus. Description: Gastrointestinal toxicity in mouse assessed as tail bleeding time at 200 mg/kg, po after 30 mins. Further details: dose 200 mg/kg, route oral. Conditions: in vivo, 0.5 h. Format: organism-based. In outline: (§1)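 Male mice (18–22 g) are dosed orally and compared with an NS group. At 30, 45, 60 and 90 min after dosing, each mouse is restrained in a tube holder and a 2-mm cut is made on the tail. Blood is wiped away every 30 s until flow stops, and the time to cessation is recorded.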

In data set [2] the test system is Mus musculus. Nature of the data set: Gastrointestinal toxicity in mouse assessed as tail bleeding time at 200 mg/kg, po after 90 mins. Format: organism-based. Also on record: dose 200 mg/kg, route oral. Conditions: in vivo, 1.5 h. In outline:
as §1

The test system of data set [3] is Mus musculus. Nature of the data set: Gastrointestinal toxicity in mouse assessed as tail bleeding time at 200 mg/kg, po after 45 mins. The data set is classed as organism-based. Also on record: dose 200 mg/kg, route oral. Conditions: in vivo, 0.75 h. In outline:
as §1

Data set [4] has as its system Mus musculus. Nature of the data set: Gastrointestinal toxicity in mouse assessed as tail bleeding time at 200 mg/kg, po after 60 mins. Further details: dose 200 mg/kg, route oral. Format: organism-based. Conditions: in vivo, 1 h. In outline: as §1
A short description of data set [5]: Inhibition of bovine brain PKC. Also on record: species or system Bos taurus.

As a reminder, the IC50 is the midpoint of a concentration-inhibition curve. A higher IC50 goes with weaker potency in that assay.

As to `N[C@H]1CCO[C@H](c2ccc([N+](=O)[O-])cc2)OC1`, the Time in the data set with Mus musculus [1] is given as 118.5 s; with Mus musculus [2], 117.9 s; in the data set on Mus musculus [3], 119 s; in the data set with Mus musculus [4] it was 118.6 s.

In the case of `N[C@H]1CO[C@H](c2ccc(Cl)cc2)OC1`, the Time in the data set with Mus musculus [1] is 119 s; in the data set on Mus musculus [2], 119.6 s; with Mus musculus [3], 118.9 s; in the data set on Mus musculus [4], 118.7 s.

In the case of `N[C@H]1CCCO[C@H](c2cccc([N+](=O)[O-])c2)OC1`, the Time with Mus musculus [1] is given as 117.8 s; with Mus musculus [2], 118 s; in the data set with Mus musculus [3], 117.9 s; with Mus musculus [4], 121.5 s.

On to `N[C@H]1CCCO[C@H](c2ccc([N+](=O)[O-])cc2)OC1`, for which the Time with Mus musculus [1] is 118.6 s; with Mus musculus [2] it was 117.7 s; in the data set on Mus musculus [3], 120.3 s; with Mus musculus [4] it was 118.5 s.

Take `Cc1ccc([C@@H]2OC[C@@H](N)[C@H](C)O2)cc1`: the Time in the data set on Mus musculus [1] is listed as 120.4 s; in the data set with Mus musculus [2], 117.7 s; in the data set with Mus musculus [3], 118.5 s; with Mus musculus [4], 118.9 s.

Turning to `C[C@@H]1O[C@H](c2ccccc2)OC[C@H]1N`, the Time in the data set with Mus musculus [1] is recorded as 118.7 s; with Mus musculus [2] it was 118.9 s; with Mus musculus [3], 118.9 s; in the data set with Mus musculus [4], 118.6 s.

On to `N[C@H]1CO[C@H](c2ccc([N+](=O)[O-])cc2)OC1`, for which the Time with Mus musculus [1] turned out to be 119.5 s; with Mus musculus [2], 118.9 s; with Mus musculus [3], 117.7 s; in the data set with Mus musculus [4], 118.6 s.

Molecule `O=C(Cc1ccccc1)N[C@H]1CO[C@@H](c2cccc([N+](=O)[O-])c2)OC1` came in with a 50% inhibitory concentration (IC50) in data set [5] of 2810 µM.

On to `N[C@H]1CO[C@@H](c2ccc(Cl)cc2)OC1`, for which the Time in the data set on Mus musculus [1] is given as 118.5 s; in the data set with Mus musculus [2], 119.4 s; in the data set with Mus musculus [3], 118.9 s; in the data set on Mus musculus [4] it was 120.9 s.

On to `N[C@H]1CCCO[C@@H](c2ccc(Cl)cc2)OC1`, for which the Time with Mus musculus [1] was 119.4 s; in the data set on Mus musculus [2], 117.8 s; in the data set with Mus musculus [3] it was 117.5 s; in the data set on Mus musculus [4], 118.4 s.

In the case of `O=C(Cc1ccccc1)N[C@H]1CCO[C@@H](c2cccc([N+](=O)[O-])c2)OC1`, the 50% inhibitory concentration (IC50) in data set [5] came out at 3010 µM.

In the case of `N[C@H]1CCCO[C@@H](c2cccc([N+](=O)[O-])c2)OC1`, the Time in the data set with Mus musculus [1] came to 119.3 s; with Mus musculus [2], 119.3 s; in the data set with Mus musculus [3] it was 118.2 s; in the data set with Mus musculus [4], 118.5 s.

On to `N[C@H]1CCO[C@@H](c2cccc([N+](=O)[O-])c2)OC1`, for which the Time in the data set on Mus musculus [1] turned out to be 120.1 s; in the data set with Mus musculus [2], 118.6 s; with Mus musculus [3], 118.7 s; with Mus musculus [4], 118.5 s.

Regarding `N[C@H]1CO[C@@H](c2ccccc2)OC1`, the Time is given as 119.2 s with Mus musculus [1], 118.7 s in the data set with Mus musculus [2], 118.8 s in the data set with Mus musculus [3] and 117.6 s in the data set with Mus musculus [4].

The molecule `O=C(Cc1ccccc1)N[C@H]1CO[C@@H](c2ccc(Cl)cc2)OC1` displayed an IC50 in data set [5] of 2690 µM.

In the case of `O=C(Cc1ccccc1)N[C@H]1CCO[C@H](c2cccc([N+](=O)[O-])c2)OC1`, the half-inhibitory concentration (IC50) in data set [5] stood at 2930 µM. This IC50 and that of the molecule before are within 1.5-fold of each other.

`N[C@H]1CCO[C@H](c2ccc(Cl)cc2)OC1`: the Time in the data set on Mus musculus [1] came to 117.9 s; with Mus musculus [2], 118.6 s; in the data set on Mus musculus [3], 118.5 s; with Mus musculus [4], 119.2 s.

In turn, `O=C(Cc1ccccc1)N[C@H]1CO[C@@H](c2ccc([N+](=O)[O-])cc2)OC1` returned a half-maximal inhibitory concentration (IC50) in data set [5] of 2770 µM.

Regarding `N[C@H]1CCO[C@H](c2cccc([N+](=O)[O-])c2)OC1`, the Time is recorded as 117.9 s with Mus musculus [1], 118.5 s with Mus musculus [2], 118.6 s in the data set with Mus musculus [3] and 119 s with Mus musculus [4].

On to `N[C@H]1CO[C@@H](c2ccc([N+](=O)[O-])cc2)OC1`, for which the Time in the data set on Mus musculus [1] was 119.4 s; in the data set with Mus musculus [2], 119.4 s; with Mus musculus [3], 118.7 s; in the data set with Mus musculus [4] it was 120.6 s.

`O=C(Cc1ccccc1)N[C@H]1CCO[C@@H](c2ccc([N+](=O)[O-])cc2)OC1` had an IC50 in data set [5] of 2980 µM. This counts as millimolar.

`N[C@H]1CCCO[C@@H](c2ccc([N+](=O)[O-])cc2)OC1`: the Time amounted to 118.6 s with Mus musculus [1], 117.6 s with Mus musculus [2], 119 s with Mus musculus [3] and 118.4 s in the data set with Mus musculus [4].

Regarding `O=C(Cc1ccccc1)N[C@H]1CO[C@H](c2ccc(Cl)cc2)OC1`, the IC50 in data set [5] was 2710 µM.

In the case of `O=C(Cc1ccccc1)N[C@H]1CO[C@H](c2ccc([N+](=O)[O-])cc2)OC1`, in data set [5], it took 2850 µM to reach half-maximal inhibition (IC50).

Take `N[C@H]1CO[C@H](c2cccc([N+](=O)[O-])c2)OC1`: the Time was determined as 118.8 s in the data set on Mus musculus [1], 118.7 s in the data set on Mus musculus [2], 118 s in the data set with Mus musculus [3] and 118.4 s with Mus musculus [4].

For `Cc1ccc([C@H]2OC[C@H](N)CO2)cc1`, the Time in the data set with Mus musculus [1] stood at 118.5 s; in the data set with Mus musculus [2] it was 117.8 s; in the data set with Mus musculus [3], 119.2 s; in the data set on Mus musculus [4], 119.5 s.

In the case of `O=C(Cc1ccccc1)N[C@H]1CCO[C@@H](c2ccc(Cl)cc2)OC1`, in data set [5], the IC50 was found to be 2950 µM.

In the case of `N[C@H]1CO[C@@H](c2cccc([N+](=O)[O-])c2)OC1`, the Time in the data set on Mus musculus [1] stood at 119.3 s; with Mus musculus [2] it was 120.2 s; in the data set with Mus musculus [3], 118.2 s; with Mus musculus [4], 119.1 s.

Take `C[C@@H]1O[C@@H](c2cccc([N+](=O)[O-])c2)OC[C@H]1N`: the Time is 118.9 s in the data set on Mus musculus [1], 118.3 s in the data set with Mus musculus [2], 119.2 s in the data set on Mus musculus [3] and 117.4 s in the data set on Mus musculus [4].

In the case of `Cc1ccc([C@H]2OC[C@@H](N)CO2)cc1`, the Time in the data set with Mus musculus [1] worked out at 118.3 s; in the data set with Mus musculus [2] it was 118.4 s; with Mus musculus [3], 119 s; with Mus musculus [4], 118.7 s.

On to `C[C@@H]1O[C@H](c2cccc([N+](=O)[O-])c2)OC[C@H]1N`, for which the Time amounted to 118.9 s with Mus musculus [1], 118.2 s in the data set on Mus musculus [2], 118.2 s with Mus musculus [3] and 119.5 s in the data set with Mus musculus [4].

As for `N[C@H]1CO[C@H](c2ccccc2)OC1`, the Time in the data set on Mus musculus [1] was 119.3 s; in the data set with Mus musculus [2], 119.6 s; with Mus musculus [3], 119.2 s; in the data set on Mus musculus [4], 119.7 s.

As for `N[C@H]1CCCO[C@H](c2ccc(Cl)cc2)OC1`, the Time with Mus musculus [1] was found to be 117.9 s; in the data set with Mus musculus [2], 118.3 s; in the data set with Mus musculus [3], 118.7 s; in the data set with Mus musculus [4] it was 119.1 s.

Consider `N[C@H]1CCO[C@@H](c2ccc(Cl)cc2)OC1`, for which the Time in the data set on Mus musculus [1] was determined as 118.4 s; in the data set with Mus musculus [2] it was 119 s; in the data set on Mus musculus [3], 119.6 s; with Mus musculus [4], 118.6 s.

With `Cc1ccc([C@H]2OC[C@@H](N)[C@H](C)O2)cc1`, the Time is given as 120.9 s in the data set on Mus musculus [1], 118.7 s in the data set with Mus musculus [2], 121 s in the data set with Mus musculus [3] and 119.8 s with Mus musculus [4].

Consider `N[C@H]1CCO[C@@H](c2ccc([N+](=O)[O-])cc2)OC1`, for which the Time in the data set on Mus musculus [1] came to 117.8 s; in the data set with Mus musculus [2] it was 117.2 s; in the data set on Mus musculus [3] it was 118.5 s; in the data set with Mus musculus [4], 117.9 s.

Values taken from ChEMBL document CHEMBL1140692, “Toward the development of chemoprevention agents. Part II: Chemo-enzymatic synthesis and anti-inflammatory activities of a new class of 5-amino-2-substitutedphenyl-1,3-dioxacycloalkanes” (Bioorg Med Chem, 2007).
